Data taken from paper PMC7038784 (Clinical cancer research : an official journal of the …, 2019).
One block for each molecule: values may come before it.

Legend:
DTC = conditions: study of 20 patients; cited from earlier work
[1] = Plasma pharmacokinetics in DTC expansion cohort; format: in vivo, human; conditions: steady-state trough
How it was run: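 Oral once-daily dosing in patients, 28-day cycles. The VEGFR inhibitor was profiled over 0–24 h after the first dose (C1D1). Troughs for both drugs were taken on C1D15 and at the second biopsy (C2D1 ± 48 h). Plasma was acetonitrile-extracted and run by positive-ESI LC-MS/MS: MEK inhibitor range 1–200 ng/mL; VEGFR inhibitor range 0.010–1 μg/mL, with 1:100 dilution up to 100 μg/mL. Noncompartmental analysis: Cmax observed, AUC by linear trapezoidal rule, Css,min averaged from both troughs.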

[2] = tested on: progressive radioiodine refractory DTC; conditions: cited from earlier work
[3] = tested on: thyroid cancer cell lines and xenograft models; conditions: preclinical studies in DTC; cited from earlier work

SMILES: Cn1cnc2c(F)c(Nc3ccc(Br)cc3Cl)c(C(=O)NOCCO)cc21 [Selumetinib]
PRs, patients (DTC): five | stable disease, patients (DTC): three

Css,min ([1]; pazopanib 800 mg with trametinib 2 mg daily): 33800 ± 17300 ng/mL
SMILES: Cc1ccc(Nc2nccc(N(C)c3ccc4c(C)n(C)nc4c3)n2)cc1S(N)(=O)=O [pazopanib]
PR rate, papillary thyroid cancer ([2]; 5/11 patients as printed): 33% | PR rate, follicular thyroid cancer ([2]; 8/11): 73% | RECIST partial response (PR) rate ([2]; single-agent pazopanib, DTC overall): 49% | median PFS ([2]; single-agent pazopanib): 360 days | effect on p-ERK [3]: paradoxical upregulation of p-ERK

Css,min ([1]; trametinib 2 mg with pazopanib 800 mg daily): 18.7 ± 6.6 ng/mL
SMILES: CC(=O)Nc1cccc(-n2c(=O)n(C3CC3)c(=O)c3c(Nc4ccc(I)cc4F)n(C)c(=O)c(C)c32)c1 [trametinib]
